# Bioassay records (PubChem)
# Shown are actives, neighbours in structure and some others; about 11% of the full set was active somewhere.
# Lmaj promast = inhibitors of Leishmania major promastigote growth; hit rate 9% among 200,000; Leishmania major promastigotes, resazurin fluorescence viability; inhibition, % at 10 µM;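 further: promastigotes grown with compound for 44 hours at 28 °C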
# Diaphorase inh = diaphorase inhibition or chemical oxidation counter-screen; inhibition, % at 20 µM; diaphorase resazurin-to-resorufin fluorescence, NADH, 16 min; bacterial (C. kluyveri) enzyme, not human; hit rate 0.69% among 190,000;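 active means primary screen inhibition at 20 µM above a set limit, cut at about 50% in these data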;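 further: plate controls were DMSO with full reaction for no effect and wells lacking NADH for full effect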
#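 Assay system: diaphorase enzyme from Clostridium kluyveri. Quantity: enzyme working solution with 0.14 U/mL diaphorase. Schedule: reaction incubation of 16 min at room temperature. Technique: resorufin fluorescence, excitation 544 nm, emission 590 nm. Controls: No-NADH positive control and DMSO neutral control.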
# G6PDH counter = counter-screen for G6PDH assay hits: L. mesenteroides G6PDH inhibition; hit rate 0.12% among 200,000; inhibition, % at 5 µM; Purified L. mesenteroides G6PDH, diaphorase/resazurin coupled fluorescence, 45 min; AID 1020
# Diaph act CS = activates diaphorase or chemically reduces, flagging diaphorase assay artifacts; Diaphorase/resazurin coupled assay, resorufin fluorescence, 16 min; hits give high values; 1 = vehicle wells, 0 = NADH-free wells; activation factor at 20 µM; hit rate 0.005% among 190,000;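 active means diaphorase activity raised at least twofold by the compound at 20 µM; inactive means activation factor below 2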
#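 Material: Clostridium kluyveri diaphorase, purified enzyme; Quantity: enzyme 0.07 U/mL final; Medium: HEPES pH 7.4 buffer with MgCl2 and Tween 20; Dosing: single compound dose of 20 µM, 1% DMSO final; Schedule: 16 min reaction at room temperature; Measured by: red resorufin fluorescence at 544/590 nm excitation/emission.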
# WT yeast gro inh = growth inhibition of WT yeast, mitochondrial fusion screen; mitochondrial fusion phenotypic screen, WT strain; inhibition, % at 10 µM; hit rate 2.1% among 190,000; in the data active means inhibition above about 58%; tested in S. cerevisiae
# Active calls of the source: *; . = no result shown. Unless noted, no stated cut-off is given here; in the data, active means inhibition above about 50%; inactive means the rest.
SMILES,Lmaj promast,Diaphorase inh,G6PDH counter,Diaph act CS,WT yeast gro inh
Cc1oc(-c2cccs2)nc1CN1CCC(CO)(CCOc2ccccc2)CC1,73*,-3,3,1,10
COc1ccc(NC(=O)c2ccccc2[N+](=O)[O-])cc1,-7,10,-1,0.9,6
COCCNc1nc2sc3c(c2c(=O)n1Cc1ccco1)CCCCC3,1,11,4,0.9,6
COc1cccc(CC2(CO)CCCN(C/C=C/c3ccccc3OC)C2)c1 (centres undefined),41,9,17,0.9,6
O=C(Nc1ccc(S(=O)(=O)N2CCN(Cc3ccccc3)CC2)cc1)c1cnccn1,-7,0,5,1,60*
COc1ccc(OCC(=O)N2c3ccc(C)cc3C3CN(C)CCC32)cc1 (centres undefined),2,6,0,0.9,-5
O=C(CCl)N(c1ccccc1)c1c[nH]c2ccccc12,97*,17,8,0.8,-3
CCc1ccc(NC(=O)C(=O)NCCN2CCN(C(=O)c3ccco3)CC2)cc1,11,13,6,0.9,-1
Cc1ccc(S(=O)(=O)NCCC(=O)Nc2cccc(Cl)c2)cc1,52*,13,1,0.9,-11
O=C(CN(c1ccc(F)cc1)S(=O)(=O)c1ccc2c(c1)OCCO2)Nc1ccc2c(c1)OCO2,20,27,-12,0.7,7
CC(OCC(O)CNCC1COc2ccccc2O1)c1ccc(Cl)cc1 (centres undefined),91*,12,6,0.9,44
Cc1cc(C)nc(NC(=NCCc2c[nH]c3ccccc23)NC(=O)Nc2ccccc2)n1,73*,24,-21,0.8,27
O=Cc1ccc(-n2nncc2-c2ccc([N+](=O)[O-])cc2)cc1,7,.,12,.,20
N=c1n(Cc2ccccc2)c2ccccc2n1CC(O)COc1ccc(Cl)cc1Cl (centres undefined),100*,.,12,.,94*
CCOC(=O)C1CCN(Cc2cccc(OC)c2)CC1,90*,17,5,0.8,8
CCC(=O)N(Cc1ccco1)C1CC(=O)N(c2ccccc2)C1=O (centres undefined),-7,6,-1,0.9,-20
CC(=O)c1ccc(S(=O)(=O)Nc2ccc(-c3cn4c(n3)SCC4)cc2)cc1,-3,6,7,0.9,-10
Cc1ccc(OCC(=O)N/N=C/C=C/c2ccco2)cc1,76*,16,2,0.8,10
COc1ccc(NC(=O)C(NC(=O)c2ccc(=O)[nH]c2)c2ccc(C)cc2)cc1 (centres undefined),8,10,3,0.9,-5
CN(C)CCCNCCCCNC(=O)/C=N/O,-1,-13,-5,1.1,-23
O=C1CCNc2ccc(-c3ccccc3)cc21,-7,26,7,0.7,0
CN1CCN(c2nc3ccccc3nc2C(C#N)C(=O)OC2CCCCC2)CC1 (centres undefined),90*,-1,5,1,35
COc1ccccc1NC(=O)CN1CCN(C2c3ccccc3-c3ccccc32)CC1,58*,18,3,0.8,57
O=C1CCN=C(Nc2ccc(F)cc2)N1Cc1ccccc1,72*,8,3,0.9,12
COc1ccccc1NC(=S)N(CCc1nc2cc(C)c(C)cc2[nH]1)Cc1cccnc1,57*,0,0,1,8
SMILES,Lmaj promast,Diaphorase inh,G6PDH counter,Diaph act CS,WT yeast gro inh
O=C(/C=C/c1ccccc1[N+](=O)[O-])NCc1cccnc1,0,6,-8,0.9,8
COc1ccccc1-c1ccc(=O)n(CC(=O)NC2CCc3ccccc32)n1 (centres undefined),-10,.,8,.,-2
C=CCn1c2ccccc2c2nnc(SCCCn3c(=O)[nH]c4ccccc43)nc21,18,57*,-26,0.4,-4
Cc1ccc(Nc2cc(C)nc(N3CCOCC3)n2)c(C)c1,76*,21,-2,0.8,13
CCCC(O)(CCN1CCCCC1)c1ccc(OCC)cc1 (centres undefined),77*,4,3,1,8
CCn1c(O)c(N=NC(=S)NCC2CCCO2)c2ccccc21 (centres undefined),0,-2,7,1,16
CN(C)Cc1cnc2ccc(Cl)cn12,0,14,4,0.9,2
CCN(CC(=O)NCc1cccs1)C(=O)c1cccc(S(=O)(=O)N2CCc3ccccc32)c1,9,10,-4,0.9,-4
Cc1cc(N2CCCC2)nc2ccccc12,14,3,15,1,-4
CCCCN(CC)Cc1ccc(CNC(=O)Nc2ccc(F)cc2)o1,98*,-5,4,1.1,.
COc1cccc(/C=N/NC(=O)CSCC(=O)Nc2ccccc2)c1O,99*,7,-6,0.9,-3
COc1cccc(C=Nc2cccnc2)c1O,-10,19,-1,0.8,11
CC(=O)OC(C(=O)NCc1ccc(F)cc1)c1ccccn1 (centres undefined),-3,-13,1,1.1,11
COc1ccc(-c2nnc(NC(=O)c3ccc(S(=O)(=O)N4CCCc5ccccc54)cc3)o2)cc1,99*,17,-4,0.8,-23
COc1cccc(C(=O)N(C)c2nnc(-c3ccncc3)s2)c1,5,2,0,1,51
O=C(CSc1nc2ncccc2[nH]1)c1cccc([N+](=O)[O-])c1,37,10,9,0.9,9
Nc1c(C(=O)NC2CCCC2)c2nc3ccccc3nc2n1N,11,50*,2,0.5,-11
C=CCN1C(c2ccccc2)=CS/C1=C(\C#N)c1nnc2n1CCCCC2,-4,-12,10,1.1,15
Cc1ccc(C(=O)N2CC(C)OC(C)C2)cc1[N+](=O)[O-] (centres undefined),-5,4,3,1,-14
COC(=O)CNC(c1ccccc1)c1cc(C)ccc1NC(=O)c1cccc(Cl)c1 (centres undefined),16,8,-4,0.9,71*
CCOC(=O)CC(NC(=O)Cn1nnc(-c2ccccc2)n1)c1ccc(OC)cc1 (centres undefined),12,15,6,0.8,-22
OCC1(Cc2ccccc2Cl)CCN(C/C=C/c2ccccc2)CC1,88*,15,20,0.8,35
CC12COC3(C(N)=O)CC1CCC32C (centres undefined),-5,12,-5,0.9,11
CCc1nn2cc(C(=O)c3cc(Cl)ccc3O)cnc2c1-c1ccc(F)cc1,-8,25,-13,0.7,81*
COc1cc(C(c2c(C)[nH][nH]c2=O)c2c(C)[nH][nH]c2=O)cc([N+](=O)[O-])c1O,0,9,15,0.9,-6
O=C(NC1CCCCCC1)C(=S)NCc1ccccc1,-3,-10,1,1.1,73*
CCCCc1cc(=O)oc2cc(C)cc(OCC(=O)O)c12,-3,10,-2,0.9,9
